Data published in ChEMBL document CHEMBL5042480, “3CL Protease Inhibitors with an Electrophilic Arylketone Moiety as Anti-SARS-CoV-2 Agents” (J Med Chem, 2022).
The source made the active and inactive calls. No cut-off for these calls is given here.

Legend:
[1] = system: SARS-CoV-2; assay: Antiviral activity against SARS coronavirus 2 infected in African green monkey Vero cells assessed as blockade of viral proliferation at 25 uM incubated for 48 hrs by cytopathic effect assay; format: functional, organism-based; settings: Severe acute respiratory syndrome coronavirus 2
[2] = Apparent permeability in human Caco-2 monolayer cells at 1 uM and measured upto 120 mins by LC-MS/MS analysis; format: ADME, cell-based
Summary of the method: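 Caco-2 monolayers were grown 21 days on 3.0 μm-pore inserts. They were preincubated 30 min at 37 °C in HBSS with 10 mM HEPES, pH 7.4, and TEER was checked before and after. Transport of compound at 1 μM was run at 37 °C, quantified by LC-MS/MS, and converted to apparent permeability.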

[3] = Tmax in overnight-fasted Wistar rat at 0.5 mg/kg, po measured upto 7 hrs by quadrupole mass spectrometry coupled UFLC analysis; format: ADME, organism-based; settings: in vivo
Summary of the method: (§1)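 Conscious, freely moving male Wistar rats received compound in saline at 4 mL/kg, either i.v. via jugular vein at 0.1 mg/kg or by oral gavage at 0.5 mg/kg. Cannula blood was sampled up to 7 h and plasma measured by LC-MS/MS. Analysis was noncompartmental (trapezoidal AUC); Cmax and tmax were taken as observed, and t1/2 from log-linear terminal regression over at least 3 points. Mean ± SD, n = 5.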

[4] = AUC (0 to 7 hrs) in overnight-fasted Wistar rat at 0.5 mg/kg, po measured upto 7 hrs by quadrupole mass spectrometry coupled UFLC analysis; format: ADME, organism-based; set-up: route oral, dose 0.5 mg/kg, time <=7; settings: in vivo
Summary of the method: (§2)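 Male Wistar rats, conscious and unrestrained, were given the compound in saline at 4 mL/kg, either as an i.v. bolus via the left jugular vein or by oral gavage. Heparinized blood was drawn from a cannula at set times up to 7 h and the plasma analysed by LC-MS/MS. AUC0–7 and AUC0–∞ came from noncompartmental trapezoidal analysis; mean ± SD, n = 5.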

[5] = Drug metabolism in rat hepatocytes assessed as amide hydrolysis mediated HC-6 metabolite formation at 10 uM incubated upto 2 hrs by LC/UV/MS analysis; format: ADME, cell-based, Hepatocyte
Summary of the method: (§3)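 Hepatocytes were suspended at 6 × 10^5 viable cells/mL in KHB buffer and given compound at 10 μM. Incubation was 0 and 2 h at 37 °C under 5% CO2, stopped with acetonitrile. After centrifugation, supernatant metabolites were analysed by LC/UV/MS.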

[6] = system: SARS-CoV-2; assay: Antiviral activity against SARS coronavirus 2 infected in African green monkey VeroE6/TMPRSS2 cells upto 10 uM in presence of MDR-1 inhibitor CP-100356 measured after 24 hrs post-infection by qRT-PCR analysis; format: functional, organism-based; settings: Severe acute respiratory syndrome coronavirus 2; Vero; dose microM <=10, time 24.0 hrs
[7] = system: SARS-CoV-2; assay: Antiviral activity against SARS coronavirus 2 infected in African green monkey Vero cells assessed as reduction in total viral RNA upto 25 uM measured after 24 hrs post-infection by qRT-PCR analysis; format: functional, organism-based; settings: Severe acute respiratory syndrome coronavirus 2, dose microM <=25, time 24.0 hrs
Summary of the method: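 Total viral RNA in treated, SARS-CoV-2-infected Vero cells was quantified by qPCR. Values are mean ± SEM of three independent experiments.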

[8] = AUC (0 to 7 hrs) in overnight-fasted Wistar rat at 0.1 mg/kg, iv measured upto 7 hrs by quadrupole mass spectrometry coupled UFLC analysis; format: ADME, organism-based; set-up: route intravenous, dose 0.1 mg/kg, time <=7; settings: in vivo; summary of the method: as §2
[9] = system: TK6; assay: Mutagenicity against human TK6 cells assessed as induction of micronuclei formation by Micro-flow assay; format: toxicity, cell-based
Summary of the method: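 Human TK6 lymphoblastoid cells were treated either 3 h with 1% S9 followed by 21 h recovery, or continuously for 24 h without S9, at 37 °C under 5% CO2. Relative population doubling was used for cytotoxicity. Positive controls were cyclophosphamide and mitomycin C.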

[10] = Oral bioavailability in overnight-fasted Wistar rat at 0.5 mg/kg and measured upto 7 hrs by quadrupole mass spectrometry coupled UFLC analysis; format: ADME, organism-based; settings: in vivo; summary of the method: as §1
[11] = Drug metabolism in human hepatocytes assessed as amide hydrolysis mediated HC-6 metabolite formation at 10 uM incubated upto 2 hrs by LC/UV/MS analysis; format: ADME, cell-based, Hepatocyte; summary of the method: as §3
[12] = target: Cytochrome P450 3A4 (Homo sapiens, UniProt P08684); assay: Inhibition of CYP3A4 in human liver microsome at 10 uM; format: toxicity; settings: microsomes
Sequence of Cytochrome P450 3A4 (P08684 whole entry): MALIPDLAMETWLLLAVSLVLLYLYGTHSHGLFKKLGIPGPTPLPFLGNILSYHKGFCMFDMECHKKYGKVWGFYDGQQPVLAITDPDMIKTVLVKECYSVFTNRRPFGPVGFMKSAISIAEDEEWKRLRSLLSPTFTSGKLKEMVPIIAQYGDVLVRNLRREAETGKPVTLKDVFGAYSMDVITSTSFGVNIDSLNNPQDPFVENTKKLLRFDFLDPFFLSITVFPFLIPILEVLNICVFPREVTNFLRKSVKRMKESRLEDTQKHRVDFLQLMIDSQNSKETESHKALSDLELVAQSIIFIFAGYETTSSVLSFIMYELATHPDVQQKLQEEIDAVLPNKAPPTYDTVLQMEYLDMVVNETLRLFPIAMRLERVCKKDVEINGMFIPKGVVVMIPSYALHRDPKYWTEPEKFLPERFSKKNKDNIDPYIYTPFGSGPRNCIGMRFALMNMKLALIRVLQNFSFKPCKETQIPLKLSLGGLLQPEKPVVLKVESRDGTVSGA
Summary of the method: (§4)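 Human liver microsomes (0.1 mg protein/mL) were mixed with compound at 10 μM and probe substrates in phosphate buffer pH 7.4: tacrine (CYP1A2), paclitaxel (2C8), tolbutamide (2C9), dextromethorphan (2D6) and midazolam (3A4). Reactions were started with an NADPH-generating system, run 10 min at 37 °C and stopped with acetonitrile. Metabolites were measured by LC/MS/MS and activity expressed as % remaining versus the no-inhibitor control.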

[13] = target: T1, Cytochrome P450 1A2 (Homo sapiens, UniProt P05177); assay: Inhibition of CYP1A2 in human liver microsome at 10 uM; format: toxicity; settings: microsomes; summary of the method: as §4
T1 sequence (P05177 whole entry): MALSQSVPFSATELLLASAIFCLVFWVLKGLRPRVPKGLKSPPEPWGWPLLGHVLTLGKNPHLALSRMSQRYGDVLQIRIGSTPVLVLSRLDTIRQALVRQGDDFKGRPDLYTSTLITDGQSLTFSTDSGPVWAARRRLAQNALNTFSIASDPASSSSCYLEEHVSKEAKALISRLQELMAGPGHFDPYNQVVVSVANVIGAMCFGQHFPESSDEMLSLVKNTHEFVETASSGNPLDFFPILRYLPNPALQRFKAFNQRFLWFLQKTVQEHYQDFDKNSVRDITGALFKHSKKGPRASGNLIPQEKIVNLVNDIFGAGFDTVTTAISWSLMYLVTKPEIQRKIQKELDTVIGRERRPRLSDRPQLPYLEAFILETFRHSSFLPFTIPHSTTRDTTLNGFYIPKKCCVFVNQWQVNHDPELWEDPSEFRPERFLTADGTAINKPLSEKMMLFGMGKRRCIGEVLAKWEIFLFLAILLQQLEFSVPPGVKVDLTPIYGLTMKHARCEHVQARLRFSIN

[14] = Volume of distribution in overnight-fasted Wistar rat at 0.1 mg/kg, iv measured upto 7 hrs by quadrupole mass spectrometry coupled UFLC analysis; format: ADME, organism-based; settings: in vivo; summary of the method: as §1
[15] = Protein binding in rat plasma incubated for 6 hrs by quadrupole mass spectrometry coupled UFLC analysis; format: ADME, cell-free; settings: read-out: PPB
[16] = MRT (total) in overnight-fasted Wistar rat at 0.1 mg/kg, iv measured upto 7 hrs by quadrupole mass spectrometry coupled UFLC analysis; format: ADME, organism-based; settings: in vivo; summary of the method: as §1
[17] = Drug metabolism in human hepatocytes assessed as CYP450-catalysed oxidative pathway mediated metabolite formation at 10 uM incubated upto 2 hrs by LC/UV/MS analysis; format: ADME, cell-based, Hepatocyte; summary of the method: as §3
[18] = system: SARS-CoV-2; assay: Antiviral activity against SARS coronavirus 2 infected in African green monkey Vero cells assessed as blockade of viral proliferation at 10 uM incubated for 48 hrs by cytopathic effect assay; format: functional, organism-based; settings: Severe acute respiratory syndrome coronavirus 2
[19] = Stability in rat plasma assessed as compound degradation incubated for 6 hrs by quadrupole mass spectrometry coupled UFLC analysis; format: ADME, cell-free
Summary of the method: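 Compound at 1 μM was incubated in rat plasma at 37 °C for 0, 1, 2 and 6 h. Remaining concentration was measured by LC/MS/MS.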

In the case of `COc1cccc2[nH]c(C(=O)N[C@@H](CC(C)C)C(=O)N[C@@H](C[C@@H]3CCNC3=O)C(=O)c3nc4ccccc4s3)cc12`, the Activity [1] is reported as “Active”, the Papp at 2 h, 1 µM [2] is reported as 18.9 ×10⁻⁶ cm/s and the Tmax [3] is reported as 21 min. The AUC(0-t) [4] was 1.59 ng·h/mL, the Drug metabolism [5] was “Metabolite_Detected” and the Activity [6] was “Active”. For the same compound, the Activity [7] was “Active”, the AUC(0-t) [8] was 19.3 ng·h/mL and the Activity [9] was “Non-Toxic”. The bioavailability [10] was 3.55%, the Drug metabolism [11] was “Metabolite_Detected” and the “inhibition (INH)” value [12] was “Not Active”. For the same compound, the “inhibition (INH)” value [13] was “Active”, the Vd [14] was 3.51 L/kg and the fraction unbound at 6 h [15] was 0.01. The MRT [16] was 29.6 min, the Drug metabolism [17] was “Metabolite_Detected” and the Activity [18] was “Active”. The Stability [19] was “Stable”.
